# SENP1 inh: SENP1 (human) catalytic domain inhibition; Q9P0U3; 0.21% of 360,000 active; inhibition, % at 10 µM; recombinant SENP1 catalytic domain, CyPet-SUMO1-YPet FRET cleavage;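 active = inhibition at least 30% at 10 µM, raw YFP signal under a set limit, fluorescence ratio 0.5 to 1.5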;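 note: 0% = enzyme with DMSO and 100% = no enzyme wells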
#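 Test system: recombinant human SENP1 catalytic domain, His6-tagged / Medium: pH 8 Tris buffer with EDTA, NaCl, BME, BSA, NP40, catalase / Also added: SUMO1 FRET substrate flanked by Cypet and Ypet, 25 nM / Times: 50 min reaction at room temperature / Signal: FRET, CFP and YFP emission / Control set: no-enzyme low control and enzyme-plus-DMSO high control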
# Platelet DG rel: platelet dense granule release activity | human platelet-rich plasma, SFLLRN dense granule ATP release, luminescence | inhibition, %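 (compounds screened at 7.5 µM in platelet-rich plasma)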 | 0.22% of 300,000 active | AID 1663;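 active = mean replicate score, as percent of positive control, at or above 50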
# VLA-4 inh: inhibition in a human VLA-4 binding assay | inhibition, % (about 7 µM as worked out from the volumes in the protocol) | 0.2% of 330,000 active | VLA-4 expressing cells, ligand binding flow cytometry | P13612 | AID 2557; in the data active = inhibition above about 50%
# Target sequence (P13612 whole entry, looked up): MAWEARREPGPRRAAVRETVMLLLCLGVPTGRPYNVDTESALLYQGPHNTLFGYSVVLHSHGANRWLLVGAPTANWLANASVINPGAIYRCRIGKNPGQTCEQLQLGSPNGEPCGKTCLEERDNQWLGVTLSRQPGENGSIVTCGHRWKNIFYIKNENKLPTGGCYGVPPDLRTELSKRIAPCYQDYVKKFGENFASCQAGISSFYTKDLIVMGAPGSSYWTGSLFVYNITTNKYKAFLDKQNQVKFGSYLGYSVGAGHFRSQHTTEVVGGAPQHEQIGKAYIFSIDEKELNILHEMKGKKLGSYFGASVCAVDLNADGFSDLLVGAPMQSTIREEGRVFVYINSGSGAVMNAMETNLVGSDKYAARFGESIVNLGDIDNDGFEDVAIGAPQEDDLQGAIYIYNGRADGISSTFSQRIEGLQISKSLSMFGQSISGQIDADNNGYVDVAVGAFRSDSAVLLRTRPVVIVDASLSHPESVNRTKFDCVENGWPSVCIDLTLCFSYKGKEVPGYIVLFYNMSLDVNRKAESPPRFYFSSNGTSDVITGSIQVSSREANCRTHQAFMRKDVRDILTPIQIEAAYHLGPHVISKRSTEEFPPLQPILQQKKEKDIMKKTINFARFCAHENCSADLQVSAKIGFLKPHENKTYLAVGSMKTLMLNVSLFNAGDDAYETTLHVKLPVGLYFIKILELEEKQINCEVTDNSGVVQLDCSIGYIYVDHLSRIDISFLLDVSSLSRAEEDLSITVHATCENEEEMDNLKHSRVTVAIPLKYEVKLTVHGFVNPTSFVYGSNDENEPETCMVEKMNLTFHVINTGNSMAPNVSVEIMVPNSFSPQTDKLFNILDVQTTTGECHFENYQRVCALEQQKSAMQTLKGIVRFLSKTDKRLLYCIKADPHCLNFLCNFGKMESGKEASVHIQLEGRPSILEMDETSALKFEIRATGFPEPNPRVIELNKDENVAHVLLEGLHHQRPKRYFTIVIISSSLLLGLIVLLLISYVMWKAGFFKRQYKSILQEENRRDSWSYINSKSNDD
# Myeloid diff 2: myeloid differentiation induction; ER-HoxA9 myeloid progenitors, lysozyme-GFP differentiation, flow cytometry; calls only at 10 µM; 1% of 360,000 active;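 active = normalized GFP-positive differentiation at or above the plate's own cutoff, the solvent-only control mean plus 3 SD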;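 note: cells exposed to compound for four days before flow analysis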
# VLA-4 allo CP: confirmation of allosteric modulators of human VLA-4 integrin; shares compounds with VLA-4 inh; 2% of 1,300 active; inhibition, % at 6.7 µM; U937 cells, HUTS-21 LIBS mAb binding, flow cytometry; LDV ligand present at threefold Kd; in the data active = inhibition above about 40%;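 note: 0% = ligand without compound and 100% = no ligand background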
# * = called active by the depositor; i = inactive; ? = inconclusive; . = no result shown. In the library only some 1.5% were active in any assay of this set; here they are far more common.
SMILES,SENP1 inh,Platelet DG rel,VLA-4 inh,Myeloid diff 2,VLA-4 allo CP
O=C1CCc2cc(NS(=O)(=O)c3cc(F)ccc3F)cc3c2N1CC3,0.2,5.8,12.7,i,.
Cc1ccc(C(=O)OCC(=O)Nc2ccc(S(N)(=O)=O)cc2)c(O)c1,2.9,-3.9,4.5,i,5.7
CC1Cc2ccccc2N1c1ncnc(N)c1[N+](=O)[O-] (stereo not given),2.8,4.3,52.6*,i,15.6
CCn1ccnc1CN1CCC(n2nccc2NC(=O)c2ccccc2OC)CC1,2.3,-3.9,12.5,i,.
NS(=O)(=O)c1cccc(NC(=O)CSc2nnc(NC3CC3)s2)c1,-0.7,.,.,i,.
COc1ccccc1Nc1nc2ccc(C)cc2cc1C#N,-47.2,1.5,107.8*,i,-0.2
CCOC(=O)c1c(C)[nH]c(C(=O)COC(=O)c2ccco2)c1C,0.1,.,4.4,i,5.7
CC(NC(=O)NC12CC3CC(CC(C3)C1)C2)c1ccc2c(c1)OCO2 (stereo not given),3.2,0.9,13.7,i,.
CC(Sc1nnnn1-c1ccccc1)C(=O)Nc1ccccc1-c1ccccc1 (stereo not given),1.5,6.0,2.4,i,.
CN(C(=O)CSc1nnc(-c2ccccc2F)n1N)C1CCCCC1,3.9,.,8.0,i,.
CN(C)c1ccc(-c2ccnc3c2CC(C)(C(=O)Nc2cccc(Oc4ccccc4)c2)O3)cc1 (stereo not given),-2.7,.,.,i,.
COc1ccc(NC(=O)CCN2C(=O)c3cccc([N+](=O)[O-])c3C2=O)cc1,0.7,10.9,51.0*,i,-3.5
CCn1cc(/C=C(\NC(=O)c2ccc(OC)cc2)C(=O)N2CCOCC2)c2ccccc21,-4.8,-4.7,12.2,?,.
Brc1c(C[n+]2ccccc2)nc2ccccn12,1.4,-5.2,0.7,i,.
COc1ccc(N(CC(=O)Nc2cc(Cl)ccc2OC)S(=O)(=O)c2c(C)[nH]c(=O)[nH]c2=O)cc1,1.1,-10.1,0.4,i,-4.8
Cc1ccc(C(=O)c2cc([N+](=O)[O-])ccc2N2CC(C)OC(C)C2)cc1 (stereo not given),-9.0,10.0,-2.1,.,-1.1
Cc1ccc2c([N+](=O)[O-])c(C)ccc2n1,0.0,-0.4,51.1*,i,-0.8
C[C@H]1CN([C@@H](C)CO)C(=O)CCCn2nncc2CO[C@H]1CN(C)C(=O)c1ccc2ccn(C)c2c1,2.8,.,.,i,.
COc1ccccc1-n1cnnc1SCC(=O)Nc1cccc(S(N)(=O)=O)c1,3.4,-8.4,-0.3,?,.
O=C(O)c1ccc(Nc2ccc([N+](=O)[O-])c3nonc23)cc1,11.5,-8.7,-4.1,i,.
O=C(NCCc1ccccc1)c1ccc2nc(N3CCOCC3)sc2c1,0.8,-24.4,-18.3,i,10.4
CCCNC(=O)CN(C1CCCCC1)S(C)(=O)=O,0.7,-63.0,91.0*,i,9.0
CCCN1CCN(CCCNC(=O)c2ccc3nc(N4CCC(C)CC4)sc3c2)CC1,-0.8,5.6,9.6,i,-2.2
CN(CC(=O)Nc1ccccc1C(F)(F)F)C(=O)Cn1c(=O)oc2ccccc21,2.7,-22.2,5.8,i,0.6
COc1ccc(NC(=O)Nc2cc(C)ccc2OC)cc1,4.0,2.9,7.6,i,.
SMILES,SENP1 inh,Platelet DG rel,VLA-4 inh,Myeloid diff 2,VLA-4 allo CP
CC1CCN(C(=O)Cn2c(=O)oc3ccccc32)CC1,-1.0,14.9,-0.2,i,.
O=C(Nc1ccsc1C(=O)O)c1cccc(Oc2ccccc2)c1,-0.3,5.0,-1.5,i,.
OCC1OC(n2cnc3c(SCc4ccccc4)ncnc32)C(O)C1O (stereo not given),0.7,.,.,.,.
NC(=O)c1ccc(NC(=O)CSc2nc3ccccc3c(=O)n2CCCN2CCOCC2)cc1,-3.8,.,7.3,i,.
COc1ccc(NC(=O)[C@@H](NS(=O)(=O)c2cccc(Cl)c2)C(C)C)cc1S(=O)(=O)N1CCOCC1,-0.1,.,12.4,i,.
CCOC(=O)c1c(C)[nH]c(C(=O)COC(=O)C2CC2C)c1C (stereo not given),0.1,7.1,-0.6,i,-2.2
Cc1c(NC(=O)CN2CCN(C(=O)c3ccco3)CC2)c(=O)n(-c2ccccc2)n1C,7.7,-6.1,-2.5,i,2.0
COc1ccc(CNCCNC(=O)c2cccs2)cc1OC,0.2,-3.7,65.1*,i,-0.2
Cc1noc(C)c1COC(=O)Cc1ccc(Br)cc1,-0.4,-3.5,-1.8,i,.
CC(C)OC(=O)C(C)Nc1ccc(F)c(Cl)c1 (stereo not given),1.4,4.5,0.4,i,.
O=C1OC(c2ccc(F)cc2)=N/C1=C\C=C/c1ccccc1,-6.9,5.1,43.7,i,2.9
CN(c1cc(Cl)c2c(c1)OCO2)c1cc2c(c3c1ccn3C)C1CCC2C1 (stereo not given),-2.0,.,.,i,.
COc1ccc(OC)c(/C=N/NC(=O)CCc2n[nH]c(=O)[nH]c2=O)c1,-41.6,8.6,-17.2,i,.
COc1ccc(C)cc1NC(=O)Nc1ccccc1,-0.6,3.1,49.8*,i,-3.9
CN(C(=O)c1ccc(NC(=O)Cc2cccc(NC(=O)C3CCN(C(=O)C4CC4)CC3)c2)cc1)C1CC1,1.8,.,.,i,.
COc1ccc(C(=O)NCc2cccnc2)cc1C(=O)NCc1cccnc1,2.1,.,56.1*,i,-0.8
COc1ccc(NC(=O)CN(c2ccccc2F)S(=O)(=O)c2ccc(C)cc2)c(OC)c1,-0.2,7.0,-30.9,i,.
CCOc1ccc(NC(=O)C2CCN(S(=O)(=O)c3ccc4c(c3)C(C)(C)C(=O)N4C)CC2)cc1,4.5,-24.1,-2.4,i,1.3
CCc1ccc(C2(O)CC(C(F)(F)F)=NN2C(=O)Cc2ccc([N+](=O)[O-])cc2)cc1 (stereo not given),1.3,0.0,6.4,i,.
COc1cccc(CN2CC(C(=O)N3CCN(C(C)C)CC3)CCC2=O)c1 (stereo not given),-2.0,-0.3,0.8,?,.
COC(=O)c1ccncc1C(=O)Nc1ccc(Oc2ncc(C(F)(F)F)cc2Cl)cc1,1.8,1.5,49.9*,i,-19.2
COc1ccc(/C=N/NC(=O)CCc2n[nH]c(=O)[nH]c2=O)cc1O,1.7,1.2,44.8,i,2.1
Cc1nc(CC(C)C)cc(C(=O)N2CCCC(CNS(=O)(=O)c3cccs3)C2)n1 (stereo not given),0.7,-19.5,-8.2,i,.
CN(Cc1ccccc1)C(=O)CN(C)S(=O)(=O)c1ccc(F)cc1,0.9,8.7,9.9,i,0.0
COc1ccccc1-c1nc2ccc(Cl)cc2c(=O)n1O,0.8,.,42.2,i,-5.3
CSCCC(NC(=O)c1cc([N+](=O)[O-])ccc1Cl)C(=O)O (stereo not given),2.9,2.2,10.6,i,.
COc1ccc(Cl)cc1NC(=O)CCn1c(=O)oc2ccccc21,2.3,-0.7,-3.8,i,.
